Results as given in ChEMBL document CHEMBL2434829, “Synthesis of new andrographolide derivatives and evaluation of their antidyslipidemic, LDL-oxidation and antioxidant activity” (2013).
Activity calls are given as the source filed them. The calls are words filed in the database; no cut-off is given here.

Columns and labels:
Rattus norvegicus [1] = assay: Antidyslipidemic activity in Charles foster rat assessed as increase in triton WR-1339-reduced post heparin lipolytic activity level in plasma at 150 mg/kg, po after 18 hrs by spectrophotometric analysis relative to triton-treated rat; assay type: functional; design: scale not given: the % may be the effect or the level left
In short: (§1)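 Triton WR-1339 hyperlipidemia in male Charles Foster rats: 400 mg/kg i.p. plus oral dose in gum acacia vehicle, fasted, 6 rats/group. Plasma taken 18 h later from retro-orbital blood. Post-heparin lipolytic activity measured spectrophotometrically as nmol free fatty acids formed/h/ml plasma. Percent change against triton-only rats; mean ± SD.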

Rattus norvegicus [2] = assay: Antidyslipidemic activity in Charles foster rat assessed as decrease in triton WR-1339-induced triglyceride level in plasma at 100 mg/kg, po after 18 hrs relative to triton-treated rat; assay type: functional; design: scale not given: the % may be the effect or the level left
In short: (§2)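 Male adult Charles Foster rats (200–225 g), six per group. Triton WR-1339 400 mg/kg i.p., with test agent given orally at the same time as a gum acacia suspension in water; food withdrawn. Controls received vehicle. At 18 h, retro-orbital EDTA blood taken and centrifuged 2500 × g for 10 min at 4 °C. Plasma diluted 1:3 in saline; TC, PL and TG read enzymatically on an autoanalyzer. Percent change against triton group.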

[3] = Antioxidant activity assessed as decrease in hydroxyl radicals level by measuring formation of malondialdehyde at 200 ug/ml after 90 mins by spectrophotometric analysis relative to control; assay type: functional; design: scale not given: the % may be the effect or the level left
In short: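 Hydroxyl radicals generated without enzyme from deoxyribose 2.8 mM, FeSO4·7H2O 2 mM, sodium ascorbate 2.0 mM and H2O2 2.8 mM in 50 mM KH2PO4 pH 7.4. Compound at 200 µg/mL. Incubated 37 °C for 90 min. Mannitol as standard.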

Rattus norvegicus [4] = assay: Antidyslipidemic activity in Charles foster rat assessed as decrease in triton WR-1339-induced LDL cholesterol level in plasma at 100 mg/kg, po after 18 hrs by poly anionic precipitation method relative to triton-treated rat; assay type: functional, organism-based; design: dose 100 mg/kg
In short: (§3)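 Male adult Charles Foster rats (200–225 g), 6/group. Triton WR-1339 400 mg/kg i.p.; test agent in gum acacia suspension in water given orally together with triton, diet withdrawn. After 18 h, blood drawn from retro-orbital sinus into EDTA tubes under thiopentone anaesthesia. Plasma split into VLDL, LDL and HDL by polyanionic precipitation, then cholesterol measured. Mean ± SD.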

Rattus norvegicus [5] = assay: Antidyslipidemic activity in Charles foster rat assessed as increase in triton WR-1339-reduced post heparin lipolytic activity level in plasma at 200 mg/kg, po after 18 hrs by spectrophotometric analysis relative to triton-treated rat; assay type: functional; design: scale not given: the % may be the effect or the level left; in short: as §1
Rattus norvegicus [6] = assay: Antidyslipidemic activity in Charles foster rat assessed as decrease in triton WR-1339-induced total cholesterol level in plasma at 25 mg/kg, po after 18 hrs relative to triton-treated rat; assay type: functional; design: scale not given: the % may be the effect or the level left; in short: as §2
Rattus norvegicus [7] = assay: Antidyslipidemic activity in Charles foster rat assessed as decrease in triton WR-1339-induced total cholesterol level in plasma at 50 mg/kg, po after 18 hrs relative to triton-treated rat; assay type: functional; design: scale not given: the % may be the effect or the level left; in short: as §2
Rattus norvegicus [8] = assay: Antidyslipidemic activity in Charles foster rat assessed as decrease in triton WR-1339-induced phospholipid level in plasma at 150 mg/kg, po after 18 hrs relative to triton-treated rat; assay type: functional; design: scale not given: the % may be the effect or the level left; in short: as §2
Rattus norvegicus [9] = assay: Antidyslipidemic activity in Charles foster rat assessed as decrease in triton WR-1339-induced VLDL cholesterol level in plasma at 100 mg/kg, po after 18 hrs by poly anionic precipitation method relative to triton-treated rat; assay type: functional, organism-based; design: dose 100 mg/kg; in short: as §3
Rattus norvegicus [10] = assay: Antidyslipidemic activity in Charles foster rat assessed as increase in triton WR-1339-reduced HDL cholesterol level in plasma at 100 mg/kg, po after 18 hrs by poly anionic precipitation method relative to triton-treated rat; assay type: functional, organism-based; design: dose 100 mg/kg; in short: as §3
Rattus norvegicus [11] = assay: Antidyslipidemic activity in Charles foster rat assessed as decrease in triton WR-1339-induced phospholipid level in plasma at 25 mg/kg, po after 18 hrs relative to triton-treated rat; assay type: functional; design: scale not given: the % may be the effect or the level left; in short: as §2
Rattus norvegicus [12] = assay: Antidyslipidemic activity in Charles foster rat assessed as decrease in triton WR-1339-induced phospholipid level in plasma at 50 mg/kg, po after 18 hrs relative to triton-treated rat; assay type: functional; design: scale not given: the % may be the effect or the level left; in short: as §2
Rattus norvegicus [13] = assay: Antidyslipidemic activity in Charles foster rat assessed as decrease in triton WR-1339-induced triglyceride level in plasma at 50 mg/kg, po after 18 hrs relative to triton-treated rat; assay type: functional; design: scale not given: the % may be the effect or the level left; in short: as §2
Rattus norvegicus [14] = assay: Antidyslipidemic activity in Charles foster rat assessed as decrease in triton WR-1339-induced triglyceride level in plasma at 25 mg/kg, po after 18 hrs relative to triton-treated rat; assay type: functional; design: scale not given: the % may be the effect or the level left; in short: as §2
Rattus norvegicus [15] = assay: Antidyslipidemic activity in Charles foster rat assessed as decrease in triton WR-1339-induced phospholipid level in plasma at 200 mg/kg, po after 18 hrs relative to triton-treated rat; assay type: functional; design: scale not given: the % may be the effect or the level left; in short: as §2
Rattus norvegicus [16] = assay: Antidyslipidemic activity in Charles foster rat assessed as decrease in triton WR-1339-induced triglyceride level in plasma at 200 mg/kg, po after 18 hrs relative to triton-treated rat; assay type: functional; design: scale not given: the % may be the effect or the level left; in short: as §2
Rattus norvegicus [17] = assay: Antidyslipidemic activity in Charles foster rat assessed as increase in triton WR-1339-reduced post heparin lipolytic activity level in plasma at 100 mg/kg, po after 18 hrs by spectrophotometric analysis relative to triton-treated rat; assay type: functional; design: scale not given: the % may be the effect or the level left; in short: as §1
Rattus norvegicus [18] = assay: Antidyslipidemic activity in Charles foster rat assessed as decrease in triton WR-1339-induced phospholipid level in plasma at 100 mg/kg, po after 18 hrs relative to triton-treated rat; assay type: functional; design: scale not given: the % may be the effect or the level left; in short: as §2
Rattus norvegicus [19] = assay: Antidyslipidemic activity in Charles foster rat assessed as decrease in triton WR-1339-induced triglyceride level in plasma at 150 mg/kg, po after 18 hrs relative to triton-treated rat; assay type: functional; design: scale not given: the % may be the effect or the level left; in short: as §2
Rattus norvegicus [20] = assay: Antidyslipidemic activity in Charles foster rat assessed as increase in triton WR-1339-reduced lipoprotein lipase level in liver at 100 mg/kg, po relative to triton-treated rat; assay type: functional, organism-based; design: dose 100 mg/kg
In short: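 Rats given triton WR-1339 (400 mg/kg i.p.) with oral test agent in gum acacia, 6 per group. Liver homogenized 10% w/v in cold 100 mM phosphate buffer pH 7.2 and assayed for total lipoprotein lipase lipolytic activity. Mean ± SD.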

Rattus norvegicus [21] = assay: Antidyslipidemic activity in Charles foster rat assessed as decrease in triton WR-1339-induced total cholesterol level in plasma at 100 mg/kg, po after 18 hrs relative to triton-treated rat; assay type: functional; design: scale not given: the % may be the effect or the level left; in short: as §2
[22] = Antioxidant activity assessed as reduction of LDL-oxidation at 200 ug/ml after 1 hr by TBARS assay in presence of Cu 2+ relative to control; assay type: functional; design: scale not given: the % may be the effect or the level left; conditions: in the assay text read “after 16 hr” for “after 1 hr”
In short: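 LDL obtained by ultracentrifugation of serum from overnight-fasted normolipemic donors, dialyzed against 150 mM NaCl with 0.02% EDTA under N2, purity checked by PAGE. LDL 0.71 mg with CuCl2·2H2O 10 µM, compound at 200 µg/mL, in 50 mM PBS pH 7.4 for 16 h at 37 °C. Lipid peroxides read as TBARS after heating with SDS, acetic acid and 0.8% TBA for 1 h in boiling water.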

Rattus norvegicus [23] = assay: Antidyslipidemic activity in Charles foster rat assessed as decrease in triton WR-1339-induced total cholesterol level in plasma at 150 mg/kg, po after 18 hrs relative to triton-treated rat; assay type: functional; design: scale not given: the % may be the effect or the level left; in short: as §2
Rattus norvegicus [24] = assay: Antidyslipidemic activity in Charles foster rat assessed as increase in triton WR-1339-reduced post heparin lipolytic activity level in plasma at 50 mg/kg, po after 18 hrs by spectrophotometric analysis relative to triton-treated rat; assay type: functional; design: scale not given: the % may be the effect or the level left; in short: as §1
[25] = Antioxidant activity assessed as decrease in superoxide anions level by measuring formation of formazone at 200 ug/ml after 30 mins by spectrophotometric analysis relative to control; assay type: functional; design: scale not given: the % may be the effect or the level left
In short: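 Superoxide made enzymatically with xanthine ([…]), xanthine oxidase (0.04 U) and nitroblue tetrazolium (320 µM) in 100 mM phosphate buffer pH 8.2. Compound at 200 µg/mL, sonicated in buffer. Incubated 37 °C for 30 min, stopped with glacial acetic acid, formazan read spectrophotometrically. Allopurinol as standard.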

Rattus norvegicus [26] = assay: Antidyslipidemic activity in Charles foster rat assessed as decrease in triton WR-1339-induced total cholesterol level in plasma at 200 mg/kg, po after 18 hrs relative to triton-treated rat; assay type: functional; design: scale not given: the % may be the effect or the level left; in short: as §2
[27] = Antioxidant activity assessed as reduction of microsomal lipid per-oxidation level by measuring formation of malondialdehyde at 200 ug/ml after 90 mins by spectrophotometric analysis relative to control; assay type: functional; design: scale not given: the % may be the effect or the level left
Rattus norvegicus [28] = assay: Antidyslipidemic activity in Charles foster rat assessed as increase in triton WR-1339-reduced post heparin lipolytic activity level in plasma at 25 mg/kg, po after 18 hrs by spectrophotometric analysis relative to triton-treated rat; assay type: functional; design: scale not given: the % may be the effect or the level left; in short: as §1

| SMILES | Activity (Rattus norvegicus [1]) [%] | Activity (Rattus norvegicus [2]) [%] | Activity [3] [%] | Activity (Rattus norvegicus [4]) | Activity (Rattus norvegicus [5]) [%] | Activity (Rattus norvegicus [6]) [%] | Activity (Rattus norvegicus [7]) [%] | Activity (Rattus norvegicus [8]) [%] | Activity (Rattus norvegicus [9]) | Activity (Rattus norvegicus [10]) | Activity (Rattus norvegicus [11]) [%] | Activity (Rattus norvegicus [12]) [%] | Activity (Rattus norvegicus [13]) [%] | Activity (Rattus norvegicus [14]) [%] | Activity (Rattus norvegicus [15]) [%] | Activity (Rattus norvegicus [16]) [%] | Activity (Rattus norvegicus [17]) [%] | Activity (Rattus norvegicus [18]) [%] | Activity (Rattus norvegicus [19]) [%] | Activity (Rattus norvegicus [20]) | also measured |
| --- | --- | --- | --- | --- | --- | --- | --- | --- | --- | --- | --- | --- | --- | --- | --- | --- | --- | --- | --- | --- | --- |
| C=C1CC[C@@H]2[C@](C)(CO)[C@H](O)CC[C@@]2(C)[C@@H]1C/C=C1/C(=O)OC[C@H]1O [ANDROGRAPHOLIDE] | 18 | 28 | 36 | Active | 18 | 14 | 21 | 29 | Active | Active | 12 | 20 | 21 | 15 | 30 | 30 | 16 | 26 | 30 | Active | Activity (Rattus norvegicus [21]): 27%; Activity [22]: 45%; Activity (Rattus norvegicus [23]): 29%; Activity (Rattus norvegicus [24]): 13%; Activity [25]: 33%; Activity (Rattus norvegicus [26]): 29%; Activity [27]: 38%; Activity (Rattus norvegicus [28]): 10% |
| C=C1CC[C@@H]2[C@](C)(COS(=O)(=O)c3ccc(C)cc3)[C@H](O)CC[C@@]2(C)[C@@H]1C/C=C1/C(=O)OC[C@H]1O | 18 | 35 | 46 | Active | 18 | 16 | 22 | 39 | Active | Active | 15 | 22 | 20 | 14 | 40 | 37 | 18 | 37 | 37 | Active | Activity (Rattus norvegicus [21]): 33%; Activity [22]: 55%; Activity (Rattus norvegicus [23]): 34%; Activity (Rattus norvegicus [24]): 13%; Activity [25]: 41%; Activity (Rattus norvegicus [26]): 34%; Activity [27]: 40%; Activity (Rattus norvegicus [28]): 10% |
